The record followed here is ChEMBL document CHEMBL1145189, “Synthesis and evaluation of S-acyl-2-thioethyl esters of modified nucleoside 5'-monophosphates as inhibitors of hepatitis C virus RNA replication” (J Med Chem, 2005).

The nature of assay [1]: Inhibitory concentration against hepatitis C virus NS5B-mediated RNA synthesis in HBI10A cells. Type of assay: functional, cell-based. To be noted: Homo sapiens.
Assay [2] in a line: Effective concentration against hepatitis C virus RNA replication in a subgenomic bicistronic replicon in HBI10A cells. In kind it is functional, cell-based. The conditions noted are these: Homo sapiens. A digest of the protocol:
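Stable Huh-7-derived HBI10A hepatoma line carrying a subgenomic bicistronic HCV replicon. Compound incubated with cells for 24 h. Relative replicon RNA then quantified by in situ ribonuclease protection assay.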
A general note: Replicon systems follow genome replication, usually without infectious particles.

Assay [3] in a line: Cytotoxic concentration of compound in human HBI10A cells infected with hepatitis C virus in MTS assay. Type of assay: functional. In a few lines:
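MTS cytotoxicity run on samples parallel to the replicon assay, at the same time (24 h compound exposure). Cells plated at 2.0 × 10⁴/well and compound added next day at 2× in medium. Incubation at 37 °C, 5% CO₂. MTS reagent added for 1 h, then absorbance read at 490 nm.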
(In general: Tetrazolium assays rely on reduction of a dye to a coloured formazan, in cell work by metabolically active cells.)

The term IC50 denotes the midpoint of a concentration-inhibition curve. Lower therefore signals inhibition by little substance. In general, EC50 refers to the concentration needed to bring the measured effect to its halfway point. A higher EC50 goes with weaker potency. The CC50 is the concentration at which the toxic effect on the cells reaches its halfway point. In assay [1], `Nc1ccn([C@@H]2O[C@H](CO)C[C@H]2O)c(=O)n1` had an IC50 of 1200 nM. The concentration for a half-maximal effect (EC50) in assay [2] is 25 µM. The CC50 in assay [3] was > 50 µM.

`CO[C@@H]1[C@H](O)[C@@H](CO)O[C@H]1n1cnc2c(O)nc(N)nc21` returned an IC50 in assay [1] of 1200 nM. Moreover, the EC50 in assay [2] was > 50 µM.

`CC(C)(C)C(=O)SCCOP(=O)(OCCSC(=O)C(C)(C)C)OC[C@@H]1C[C@@H](O)[C@H](n2ccc3c(O)nc(N)nc32)O1`: the EC50 in assay [2] worked out at 7.2 µM. Besides, the CC50 in assay [3] was > 50 µM.

In the case of `CC(C)(C)C(=O)SCCOP(=O)(OCCSC(=O)C(C)(C)C)OC[C@@H]1C[C@@H](O)[C@H](n2ccc(N)nc2=O)O1`, the EC50 in assay [2] came out at 1.4 µM. In addition, the CC50 in assay [3] is > 100 µM.

Compound `CC(C)(C)C(=O)SCCOP(=O)(OCCSC(=O)C(C)(C)C)OC[C@@H]1C[C@@H](O)[C@H](n2cnc3c(O)nc(N)nc32)O1` came in with an EC50 in assay [2] of 23 µM. For the same compound, the CC50 in assay [3] was > 50 µM.

Take `CO[C@@H]1[C@H](O)[C@@H](COP(=O)(OCCSC(=O)C(C)(C)C)OCCSC(=O)C(C)(C)C)O[C@H]1n1ccc2c(O)nc(N)nc21`: the EC50 in assay [2] was > 50 µM. The CC50 in assay [3] was > 100 µM.
